Calls of active or inactive are those of the source. No cut-off for these calls is given here.
Key:
[1] = biological target: T1, Tubulin (Homo sapiens) (UniProt P68371+Q9H4B7+P0DPH7+P68366+Q13509+Q71U36+P04350+Q3ZCM7+P07437+P68363+Q9BQE3+Q6PEY2+Q13885+Q9BVA1+Q9BUF5); experiment: Inhibition of tubulin polymerization in human SKOV3 cells assessed as micronuclei formation at 1 uM after 24 hrs by Hoechst 33258/FITC staining-based flow cytometric analysis; format: cell-based
Outline: (§1)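 Cells seeded at 12.5 × 10^4 per well and exposed to 1 µM compound for 24 h. Nuclei were stained with Hoechst 33258 (10 µg/mL, 30 min, 37 °C), then fixed in 4% formaldehyde/PBS (15 min, RT). Cells were permeabilized with 1% Triton X-100, blocked with 2% BSA/PBS for 1 h, and incubated with anti-α-tubulin-FITC (1:50) overnight at 4 °C. Imaged by fluorescence microscopy.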

[2] = biological target: T1, Tubulin (Homo sapiens); experiment: Inhibition of tubulin polymerization in human HeLa cells assessed as micronuclei formation at 1 uM after 24 hrs by Hoechst 33258/FITC staining-based […] analysis; format: cell-based; outline: as §1
[3] = system: A549; experiment: Cytotoxicity against human A549 cells after 48 hrs by MTT assay; format: functional, cell-based; details: A549, 48 h
[4] = biological target: T1, Tubulin (Homo sapiens); experiment: Inhibition of tubulin polymerization in human MCF7 cells assessed as micronuclei formation at 1 uM after 24 hrs by ELISA; format: cell-based
[5] = system: HaCaT; experiment: Induction of apoptosis in human HaCaT cells after 24 hrs by FITC Annexin V/propidium iodide staining-based FACScan flow cytometric analysis; format: cell-based
Outline: (§2)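 After 24 h of compound exposure, 1 × 10^6 cells were labelled with annexin V-FITC and PI for 15 min at 25 °C in the dark. They were read on a FACScan with 488 nm excitation, detecting FITC at 525 nm and PI at 620 nm. Results are mean ± SD of three independent experiments, with Dunnett's test against control.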

[6] = system: MCF7; experiment: Induction of apoptosis in human MCF7 cells after 24 hrs by FITC Annexin V/propidium iodide staining-based FACScan flow cytometric analysis; format: functional, cell-based; outline: as §2
[7] = system: MDA-MB-231; experiment: Cytotoxicity against human MDA-MB-231 cells after 48 hrs by MTT assay; format: functional, cell-based; details: MDA-MB-231, 48 h
Outline: (§3)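 Cells in DMEM with 10% FBS were plated at 2 × 10^4 per well and left overnight, then treated for 48 h at 0.6–20 µM (six concentrations) from 10 mM DMSO stocks. MTT was added for 2 h, and formazan was dissolved in DMSO and read at 570 nm. Viability was expressed as % of control, with IC50 taken from dose-response curves. Results are mean ± SD of three independent experiments.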

[8] = system: A-431; experiment: Cytotoxicity against human A431 cells after 48 hrs by MTT assay; format: functional, cell-based; details: A-431, 48 h; outline: as §3
[9] = system: Tubulin; experiment: Inhibition of tubulin polymerization in human HaCaT cells assessed as micronuclei formation at 1 uM after 24 hrs by ELISA; format: cell-based
[10] = system: Tubulin; experiment: Inhibition of tubulin polymerization in human HaCaT cells assessed as perturbation in cytoskeleton structure at 1 uM after 24 hrs by ELISA; format: cell-based
[11] = system: HaCaT; experiment: Cell cycle arrest in human HaCaT cells assessed as accumulation of cells at G2/M phase at 0.1 to 1 uM after 24 hrs by propidium iodide staining-based FACS analysis
Outline: (§4)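 Cells were seeded at 5 × 10^5 per well in DMEM with 10% FBS and left overnight, then exposed to 0.1, 0.5 or 1 µM for 24 h. DMSO served as the negative control and 50 nM camptothecin as the positive control. Cells were trypsinized, fixed in 70% ethanol for 30 min at 4 °C, stained with 50 µg/mL PI plus 100 µg/mL RNase A for 30 min in the dark, and analysed by flow cytometry. Results are mean ± SD of three experiments, compared by ANOVA with Dunnett's test.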

[12] = biological target: T1, Tubulin (Homo sapiens); experiment: Inhibition of tubulin polymerization in human MCF7 cells assessed as micronuclei formation at 1 uM after 24 hrs by Hoechst 33258/FITC staining-based […] analysis; format: cell-based; outline: as §1
[13] = biological target: T1, Tubulin (Homo sapiens); experiment: Inhibition of tubulin polymerization in human SKOV3 cells assessed as micronuclei formation at 1 uM after 24 hrs by ELISA; format: cell-based
[14] = biological target: T1, Tubulin (Homo sapiens); experiment: Inhibition of tubulin polymerization in human A431 cells assessed as perturbation in cytoskeleton structure at 1 uM after 24 hrs by Hoechst 33258/FITC staining-based flow cytometric analysis; format: cell-based
[15] = biological target: T1, Tubulin (Homo sapiens); experiment: Inhibition of tubulin polymerization in human MDA-MB-231 cells assessed as perturbation in cytoskeleton structure at 1 uM after 24 hrs by ELISA; format: cell-based
[16] = system: MCF7; experiment: Cytotoxicity against human MCF7 cells after 48 hrs by MTT assay; format: functional, cell-based; details: MCF7, 48 h; outline: as §3
[17] = system: SK-OV-3; experiment: Cytotoxicity against human SKOV3 cells after 48 hrs by MTT assay; format: functional, cell-based; details: SK-OV-3, 48 h; outline: as §3
[18] = biological target: T1, Tubulin (Homo sapiens); experiment: Inhibition of tubulin polymerization in human MCF7 cells assessed as perturbation in cytoskeleton structure at 1 uM after 24 hrs by Hoechst 33258/FITC staining-based flow cytometric analysis; format: cell-based; outline: as §1
[19] = system: MDA-MB-231; experiment: Induction of apoptosis in human MDA-MB-231 cells after 24 hrs by FITC Annexin V/propidium iodide staining-based FACScan flow cytometric analysis; format: functional, cell-based; outline: as §2
[20] = system: HeLa; experiment: Cytotoxicity against human HeLa cells after 48 hrs by MTT assay; format: functional, cell-based; outline: as §3
[21] = system: MCF7; experiment: Cell cycle arrest in human MCF7 cells assessed as accumulation of cells at G2/M phase at 0.1 to 1 uM after 24 hrs by propidium iodide staining-based FACS analysis; format: functional; outline: as §4
[22] = system: A-431; experiment: Cell cycle arrest in human A431 cells assessed as accumulation of cells at G2/M phase at 0.1 to 1 uM after 24 hrs by propidium iodide staining-based FACS analysis; format: functional; outline: as §4
[23] = biological target: T1, Tubulin (Homo sapiens); experiment: Inhibition of tubulin polymerization in human HeLa cells assessed as micronuclei formation at 1 uM after 24 hrs by ELISA; format: cell-based
[24] = system: SK-OV-3; experiment: Induction of apoptosis in human SKOV3 cells after 24 hrs by FITC Annexin V/propidium iodide staining-based FACScan flow cytometric analysis; format: functional, cell-based; outline: as §2
[25] = biological target: T1, Tubulin (Homo sapiens); experiment: Inhibition of tubulin polymerization in human A431 cells assessed as micronuclei formation at 1 uM after 24 hrs by ELISA; format: cell-based
[26] = system: Tubulin; experiment: Inhibition of tubulin polymerization in human HaCaT cells assessed as perturbation in cytoskeleton structure at 1 uM after 24 hrs by Hoechst 33258/FITC staining-based […]; format: cell-based; outline: as §1
[27] = system: A-431; experiment: Induction of apoptosis in human A431 cells after 24 hrs by FITC Annexin V/propidium iodide staining-based FACScan flow cytometric analysis; format: functional, cell-based; outline: as §2
[28] = biological target: T1, Tubulin (Homo sapiens); experiment: Inhibition of tubulin polymerization in human MCF7 cells assessed as perturbation in cytoskeleton structure at 1 uM after 24 hrs by ELISA; format: cell-based
[29] = biological target: T1, Tubulin (Homo sapiens); experiment: Inhibition of tubulin polymerization in human SKOV3 cells assessed as perturbation in cytoskeleton structure at 1 uM after 24 hrs by Hoechst 33258/FITC staining-based flow cytometric analysis; format: cell-based; outline: as §1
[30] = Inhibition of porcine tubulin polymerization after 1 hr by spectrophotometric analysis; parameters: species or system Sus scrofa
Outline: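 Polymerization was started by shifting from 4 °C to 37 °C, and absorbance was followed at 37 °C for 60 min. The vehicle served as control.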

[31] = system: HeLa; experiment: Induction of apoptosis in human HeLa cells after 24 hrs by FITC Annexin V/propidium iodide staining-based FACScan flow cytometric analysis; format: functional, cell-based; outline: as §2

Row | inhibition (INH) [10] | inhibition [14] | inhibition [15] | inhibition [18] | SMILES | inhibition [1] | inhibition [2] | IC50 [3] | inhibition [4] | Activity [5] | Activity [6] | IC50 [7] | IC50 [8] | inhibition (INH) [9] | Activity [11] | inhibition [12] | inhibition [13] | IC50 [16] | IC50 [17] | Activity [19] | IC50 [20] | also measured
1 | Active | Active | Active | Active | COc1ccc(-c2ocnc2-c2cc(Br)c(OC)c(OC)c2)cc1SC | Active | Active | > 20000 nM | Active | Dose-dependent effect | Dose-dependent effect | 920 nM | 430 nM | Active | Toxic | Active | Active | 2780 nM | 1160 nM | Dose-dependent effect | 630 nM | Activity [21]: Active; Activity [22]: Active; inhibition [23]: Active; Activity [24]: Dose-dependent effect; inhibition [25]: Active; inhibition (INH) [26]: Active; Activity [27]: Dose-dependent effect; inhibition [28]: Active; inhibition [29]: Active; IC50 [30]: 850 nM; Activity [31]: Dose-dependent effect
2 | Active | Active | Active | Active | COc1ccc(-c2ocnc2-c2cc(OC)c(SC)c(OC)c2)cc1O | Active | Active | > 20000 nM | Active | Dose-dependent effect | Dose-dependent effect | 710 nM | 250 nM | Active | Toxic | Active | Active | 450 nM | 250 nM | Dose-dependent effect | 9 nM | Activity [21]: Active; Activity [22]: Active; inhibition [23]: Active; Activity [24]: Dose-dependent effect; inhibition [25]: Active; inhibition (INH) [26]: Active; Activity [27]: Dose-dependent effect; inhibition [28]: Active; inhibition [29]: Active; IC50 [30]: 1050 nM; Activity [31]: Dose-dependent effect

— ChEMBL document CHEMBL4145466, “Design, synthesis, and biological evaluation of novel combretastatin A-4 thio derivatives as microtubule targeting agents” (Eur J Med Chem, 2018)
